Bioassay records deposited in PubChem by several laboratories.
Sampled rows, rich in hits. Any-hit rate of the full collection: about 3.4%.
TMEM16A act = TMEM16A chloride channel activators or potentiators, primary screen, cell-based, HTS | B-score at 10 µM | AID 623877, 2012 | 340,000 tested, 0.3% active | Anoctamin-1 (Mus musculus), Q8BHY3 | HEK293 TMEM16A/YFP-H148Q/I152L, iodide quench fluorescence; stronger effect = lower value;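 active means fluorescence-ratio B-score plate-corrected deviation score at least 3 library SD below zero, with starting fluorescence score within 5 deviations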;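 further: channel opened by trigger with iodide after compound preincubation; score built on the fluorescence ratio of max minus min over baseline; more negative score means more quench and so TMEM16A activation or potentiation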
MC4R barr agon = MC4R agonists recruiting beta-arrestin, primary screen, cell-based, luminescence, agonist arm of biased-ligand search; U2OS MC4R beta-arrestin complementation; percent of melanotan II response, DMSO zero; Melanocortin receptor 4 (Homo sapiens), P32245; 360,000 tested, 0.98% active; activation, % at 8.9 µM;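 active means activation above a per-plate cutoff, the mean activation of sample wells on that plate plus 3 SD, cut at about 8% in these data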
MC4R antag cAMP = MC4R antagonists of cAMP signaling, primary screen, cell-based, TR-FRET, antagonist arm of biased-ligand search. Melanocortin receptor 4 (Homo sapiens), P32245. MC4R-expressing cells, MTII-stimulated cAMP, LANCE TR-FRET. inhibition, % at 6.5 µM. 360,000 tested, 0.48% active;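 active means inhibition above its plate's cutoff, the mean of tested wells on that plate plus 3 SD, cut at about 29% in these data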
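Material – human MC4R-expressing U2OS cells · Repeats – no replicates · Detection – TR-FRET with Eu-cAMP and labeled anti-cAMP, 671 nm · Times – compound 30 min, challenge 1 h, detection 1 h · Compound – single nominal compound dose of 6.5 µM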
TMEM16A inh = TMEM16A chloride channel inhibitors, primary screen, cell-based, HTS; Anoctamin-1 (Mus musculus), Q8BHY3; HEK293 TMEM16A/YFP iodide influx fluorescence, ionomycin; AID 588511, 2011; normalized B-score (activity score, 25-100; higher = stronger inhibition) at 10 µM; 310,000 tested, 1.2% active;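 active means ratio plate-corrected score three or more library SD toward inhibition, starting fluorescence score within five deviations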;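 further: score derived from kinetic fluorescence span divided by baseline fluorescence per well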
HTR2A ag = mouse Htr2a agonists via beta-arrestin recruitment, primary screen, cell-based, luminescence. 5-hydroxytryptamine receptor 2A (Mus musculus), P35363. CHO-K1 mHTR2A beta-arrestin complementation; percent of 30 µM serotonin response. activation, % at 7.6 µM. 360,000 tested, 0.66% active;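 active means activation above a run cutoff, the mean activation of all tested compounds plus 3 SD, cut at about 14% in these data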
Target sequence (P35363 whole entry, looked up): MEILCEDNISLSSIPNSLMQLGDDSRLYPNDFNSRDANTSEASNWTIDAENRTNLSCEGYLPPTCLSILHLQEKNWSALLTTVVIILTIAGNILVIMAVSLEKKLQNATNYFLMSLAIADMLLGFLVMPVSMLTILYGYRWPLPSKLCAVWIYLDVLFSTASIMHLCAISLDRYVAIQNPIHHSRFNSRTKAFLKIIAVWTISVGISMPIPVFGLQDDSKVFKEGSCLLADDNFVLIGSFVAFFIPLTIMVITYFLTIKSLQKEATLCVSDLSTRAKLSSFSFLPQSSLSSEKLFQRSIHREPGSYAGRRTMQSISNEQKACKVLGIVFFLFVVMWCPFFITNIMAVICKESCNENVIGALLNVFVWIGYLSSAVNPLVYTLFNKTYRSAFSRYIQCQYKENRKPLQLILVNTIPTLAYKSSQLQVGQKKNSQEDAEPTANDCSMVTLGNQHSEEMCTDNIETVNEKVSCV
MIN6 prolif = inducers of MIN6 beta-cell proliferation, primary screen, ATP luminescence, uHTS. MIN6 cells proliferation, ATPlite luminescence, 48 h; cells starved in 0.2% serum; 100% = growth in 10% serum. proliferation, % at 10 µM. 330,000 tested, 0.29% active. AID 2380, 2010;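 active means compounds whose signal lies at least 3.5 SD above the mean of all wells on their plate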
MC4R barr ag = MC4R beta-arrestin agonists, retest, confirmation, cell-based, luminescence, U2OS; shares compounds with MC4R barr agon; U2OS MC4R beta-arrestin recruitment; scaled DMSO 0%, Melanotan II 100%; activation, % at 8.9 µM; 2,400 tested, 31% active;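 active means mean activation across replicates above the hit cutoff set in the earlier primary screen, cut at about 8% in these data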
MOR DOR agonist = agonists of MOR-DOR heterodimerization, counter-screen for MC4R biased agonist project, cell-based, luminescence | shares compounds with MC4R barr agon | U2OS PathHunter beta-arrestin, beta-gal luminescence; percent of deltorphin B response, DMSO zero | activation, % at 9.2 µM | 2,400 tested, 5.8% active | AID 602194, 2012;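 active means mean activation across replicates exceeds the hit threshold derived in the earlier primary screen, cut at about 18% in these data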
A number is an active result; i = inactive; nt = no result given.

SMILES	TMEM16A act	MC4R barr agon	MC4R antag cAMP	TMEM16A inh	HTR2A ag	MIN6 prolif	MC4R barr ag	MOR DOR agonist
Cc1ccc(S(=O)(=O)Nc2cc(=O)[nH]c(SCc3ccc(Cl)cc3)n2)cc1	i	19	i	i	i	nt	i	i
Cc1ccnc(NC(=O)c2cccc(OC(F)F)c2)n1	i	i	i	i	i	i	nt	nt
COc1cccc(C2(c3cccc(OC)c3)CC2C(=O)Nc2cccc3ccccc23)c1 (centres undefined)	i	9.6	i	i	i	i	i	i
Cc1cc(-n2c(C)cc(C(=O)CSc3nncn3C(C)C)c2C)no1	i	i	i	i	i	i	nt	nt
Cc1ccc(O)c(C(=O)/C=C/c2ccc3c(c2)OCCO3)c1	i	22	i	i	i	i	21	i
O=C(NCc1ccccn1)Nc1cccc(F)c1	i	i	i	i	i	i	nt	nt
O=C(CCCN1C(=O)/C(=C/c2cccs2)SC1=S)NNC(=O)c1ccccc1O	i	18	i	i	i	i	i	i
COc1ccc(C(=O)[C@@H]2CC[C@](C)(C(=O)O)C2(C)C)cc1	i	i	i	i	i	i	nt	nt
O=C(Nc1cc(F)cc(F)c1)c1ccc(NCCc2ccccc2)c([N+](=O)[O-])c1	i	10.2	i	i	i	i	i	i
O=c1[nH]nc(Cc2ccc(-c3cccc(Cl)c3)o2)c2ccccc12	i	14	i	i	i	i	i	i
CN1CCN(S(=O)(=O)c2csc(C(N)=O)c2)CC1	i	i	i	i	i	i	nt	nt
OC(COc1ccc(F)cc1Cl)CN1CCC(Cc2ccccc2)CC1 (centres undefined)	i	11	i	i	i	i	9.3	i
Cc1ccc(S(=O)(=O)N2[C@@H](c3cccc(Cl)c3)C(C(=O)OC(C)(C)C)=CC[C@H]2c2cccc(Cl)c2)cc1	nt	nt	nt	nt	i	nt	nt	nt
CCCCCCCCNC(=O)c1cccnc1SCC(=O)Nc1ccccc1OC	i	14.6	i	i	i	i	i	i
COc1ccccc1/C=C/C=N/n1c(-c2ccccc2)n[nH]c1=S	i	i	i	i	i	i	nt	nt
O=C(Nc1ccc2oc(-c3cccc(F)c3)nc2c1)c1ccccc1F	i	27	i	i	i	i	16	i
CC(Oc1ccc(Cl)cc1Cl)C(=O)NNC(=O)c1cccnc1 (centres undefined)	i	i	i	i	i	i	nt	nt
CCOc1ccc(C(=O)Nc2ccc(NC(=O)c3ccco3)c(Cl)c2)cc1Br	i	36	i	i	i	i	i	i
O=S(=O)(c1ccc(C(F)(F)F)cc1)N1CCN(CCc2ccccc2)CC1	i	i	i	i	i	i	nt	nt
COCCNC(=S)N/N=C/c1ccc(-c2ccc([N+](=O)[O-])cc2)o1	i	11	i	i	i	i	i	i
O=C(CCl)N(Cc1ccccc1)c1ccccc1	i	20	i	i	i	i	15	18
COc1ccc(-c2cnc3c(NC(C)=O)cc(-c4cccc(NS(C)(=O)=O)c4)cn23)cc1OC	nt	i	i	nt	i	nt	nt	nt
COc1ccc(S(=O)(=O)N/N=C/c2ccc(OCCN3CCOCC3)c(OC)c2)cc1	i	i	i	i	i	i	nt	nt
